Data: ChEMBL document CHEMBL1287679, “Tuning hydrophobicity of highly cationic tetradecameric Gramicidin S analogues using adamantane amino acids” (Bioorg Med Chem, 2010)
In brackets after ≈: the same amount, converted by molar mass. Where a SMILES comes first, the peptide text is derived from it. [ ]: non-standard residue; d: D form. Orn = NCCC[C@H](N)C(=O)O

How the values were obtained:
[1] = tested on: Staphylococcus epidermidis; assay: Antimicrobial activity against Staphylococcus epidermidis ATCC 12228 by broth dilution method; type: functional
Procedure, shortened: (§1)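 Stored at −70 °C, grown at 35 °C on Columbia sheep-blood agar, then suspended in physiological saline to OD 0.1 AU at 595 nm and diluted 100× in saline. 2 µL inoculum was added to 50 µL cation-adjusted Mueller Hinton II broth. Peptides in methanol (4 g/L stock) were diluted in water, then two-fold in broth (64–1 mg/L). Incubation was 35 °C for 24–48 h. MIC is the lowest concentration inhibiting growth.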

Staphylococcus aureus [2] = assay: Antimicrobial activity against methicillin-resistant Staphylococcus aureus ATCC 43300 by broth dilution method; type: functional
Procedure, shortened: (§2)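 Frozen (−70 °C) stocks grown at 35 °C on Columbia sheep-blood agar, suspended in physiological saline to OD595 0.1, diluted 100×; 2 µL inoculum into 50 µL cation-adjusted Mueller Hinton II broth in 96-well plates. Peptides dissolved in methanol (4 g/L), diluted in water, two-fold serial dilutions in broth (64–1 mg/L). Incubation at 35 °C, 24–48 h; MIC = lowest concentration inhibiting growth.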

Staphylococcus aureus [3] = assay: Antimicrobial activity against Staphylococcus aureus ATCC 29213 by broth dilution method; type: functional; procedure, shortened: as §2
Staphylococcus aureus [4] = assay: Antimicrobial activity against methicillin-resistant Staphylococcus aureus isolate 1110301981 by broth dilution method; type: functional; procedure, shortened: as §2
Staphylococcus aureus [5] = assay: Antimicrobial activity against methicillin-resistant Staphylococcus aureus N229 by broth dilution method; type: functional; procedure, shortened: as §2
Staphylococcus aureus [6] = assay: Antimicrobial activity against community acquired methicillin-resistant Staphylococcus aureus isolate 1110301146 by broth dilution method; type: functional; procedure, shortened: as §2
Pseudomonas aeruginosa = assay: Antimicrobial activity against Pseudomonas aeruginosa ATCC 27853 by broth dilution method; type: functional; procedure, shortened: as §1
Escherichia coli = assay: Antimicrobial activity against Escherichia coli ATCC 25922 by broth dilution method; type: functional; procedure, shortened: as §1
[7] = Toxicity in Erythrocyte assessed as concentration required to achieve 100% hemolysis after 4 hrs; type: cell-based
Procedure, shortened: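 Heparinized fresh blood was centrifuged (1000g, 10 min, 10 °C). Erythrocytes were washed three times in 0.85% saline and diluted to a 1/25 packed volume. Peptides were prepared as a 1.5 mM stock in 30% DMSO/0.5 mM saline and serially two-fold diluted in triplicate rows. 1% Triton-X served as the full-lysis control. Incubation was 37 °C for 4 h, then centrifugation; supernatant was read. Value is the concentration giving 100% lysis.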

Bacillus cereus = assay: Antimicrobial activity against Bacillus cereus ATCC 11778 by broth dilution method; type: functional; procedure, shortened: as §1
Enterococcus faecalis = assay: Antimicrobial activity against Enterococcus faecalis ATCC 29212 by broth dilution method; type: functional; procedure, shortened: as §1
[8] = Therapeutic index, concentration required to achieve 100% hemolysis in erythrocyte to MIC for Escherichia coli ATCC 25922; details: erythrocytes
Procedure, shortened: (§3)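 Therapeutic index was taken as the concentration for 100% haemolysis divided by MIC for the given strain.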

Staphylococcus aureus [9] = assay: Antimicrobial activity against methicillin-resistant Staphylococcus aureus N133 by broth dilution method; type: functional; procedure, shortened: as §2
[10] = Therapeutic index, concentration required to achieve 100% hemolysis in erythrocyte to MIC for Staphylococcus aureus ATCC 29213; details: erythrocytes; procedure, shortened: as §3
Staphylococcus aureus [11] = assay: Antimicrobial activity against methicillin-resistant Staphylococcus aureus ATCC 49775 by broth dilution method; type: functional; procedure, shortened: as §2

| Compound | MIC [1] [µg/mL] | MIC (Staphylococcus aureus [2]) [µg/mL] | MIC (Staphylococcus aureus [3]) [µg/mL] | MIC (Staphylococcus aureus [4]) [µg/mL] | MIC (Staphylococcus aureus [5]) [µg/mL] | MIC (Staphylococcus aureus [6]) [µg/mL] | MIC (Pseudomonas aeruginosa) [µg/mL] | MIC (Escherichia coli) [µg/mL] | Activity [7] [µM] | MIC (Bacillus cereus) [µg/mL] | MIC (Enterococcus faecalis) [µg/mL] | selectivity ratio [8] | MIC (Staphylococcus aureus [9]) [µg/mL] | selectivity ratio ([10]; read-out: Ratio) | MIC (Staphylococcus aureus [11]) [µg/mL] | selectivity ratio ([10]; read-out: TI) |
| --- | --- | --- | --- | --- | --- | --- | --- | --- | --- | --- | --- | --- | --- | --- | --- | --- |
| CC(C)C[C@@H]1NC(=O)[C@H](CCCN)NC(=O)[C@H](C(C)C)NC(=O)[C@H](CCCN)NC(=O)[C@@H]2CCCN2C(=O)[C@@H](Cc2ccccc2)NC(=O)[C@H](CCCN)NC(=O)[C@H](CC(C)C)NC(=O)[C@H](CCCN)NC(=O)[C@H](C(C)C)NC(=O)[C@H](CCCN)NC(=O)[C@@H]2CCCN2C(=O)[C@@H](Cc2ccccc2)NC(=O)[C@H](CCCN)NC1=O | 8 (≈ 5.01 µM) | > 64 | 64 (≈ 40 µM) | 64 (≈ 40 µM) | 64 (≈ 40 µM) | 64 (≈ 40 µM) | 64 (≈ 40 µM) | 32 (≈ 20 µM) | > 500 | 32 (≈ 20 µM) | > 64 | 11.7 | > 64 | 11.7 | 64 (≈ 40 µM) | – |
| CC(C)C[C@@H]1NC(=O)[C@H](CCCN)NC(=O)[C@H](C(C)C)NC(=O)[C@H](CCCN)NC(=O)[C@@H]2CCCN2C(=O)[C@@H](Cc2ccccc2)NC(=O)[C@H](CCCN)NC(=O)[C@H](CC23CC4CC(CC(C4)C2)C3)NC(=O)[C@H](CCCN)NC(=O)[C@H](C(C)C)NC(=O)[C@H](CCCN)NC(=O)[C@@H]2CCCN2C(=O)[C@@H](Cc2ccccc2)NC(=O)[C@H](CCCN)NC1=O | 8 (≈ 4.73 µM) | 8 (≈ 4.73 µM) | 16 (≈ 9.47 µM) | 8 (≈ 4.73 µM) | 16 (≈ 9.47 µM) | 16 (≈ 9.47 µM) | 16 (≈ 9.47 µM) | 16 (≈ 9.47 µM) | 125 | 8 (≈ 4.73 µM) | 32 (≈ 18.9 µM) | 7.8 | 8 (≈ 4.73 µM) | 7.8 | 8 (≈ 4.73 µM) | – |
| CC(C)C[C@@H]1NC(=O)[C@H](CCCN)NC(=O)[C@H](C(C)C)NC(=O)[C@H](CCCN)NC(=O)[C@@H]2CCCN2C(=O)[C@@H](Cc2ccccc2)NC(=O)[C@H](CCCN)NC(=O)[C@H](CC(C)C)NC(=O)[C@H](CCCN)NC(=O)[C@H](C23CC4CC(CC(C4)C2)C3)NC(=O)[C@H](CCCN)NC(=O)[C@@H]2CCCN2C(=O)[C@@H](Cc2ccccc2)NC(=O)[C@H](CCCN)NC1=O | 4 (≈ 2.37 µM) | 8 (≈ 4.73 µM) | 16 (≈ 9.47 µM) | 8 (≈ 4.73 µM) | 8 (≈ 4.73 µM) | 16 (≈ 9.47 µM) | 8 (≈ 4.73 µM) | 16 (≈ 9.47 µM) | 125 | 8 (≈ 4.73 µM) | 32 (≈ 18.9 µM) | 15.6 | 8 (≈ 4.73 µM) | 7.8 | 8 (≈ 4.73 µM) | – |
| CC(C)C[C@@H]1NC(=O)[C@H](CCCN)NC(=O)[C@H](C(C)C)NC(=O)[C@H](CCCN)NC(=O)[C@@H]2CCCN2C(=O)[C@@H](Cc2ccccc2)NC(=O)[C@H](CCCN)NC(=O)[C@H](CC23CC4CC(CC(C4)C2)C3)NC(=O)[C@H](CCCN)NC(=O)[C@H](C23CC4CC(CC(C4)C2)C3)NC(=O)[C@H](CCCN)NC(=O)[C@@H]2CCCN2C(=O)[C@@H](Cc2ccccc2)NC(=O)[C@H](CCCN)NC1=O | 4 (≈ 2.24 µM) | 16 (≈ 8.98 µM) | 8 (≈ 4.49 µM) | 16 (≈ 8.98 µM) | 16 (≈ 8.98 µM) | 16 (≈ 8.98 µM) | 8 (≈ 4.49 µM) | 16 (≈ 8.98 µM) | 31.3 | 1 (≈ 0.561 µM) | 8 (≈ 4.49 µM) | 3.9 | 16 (≈ 8.98 µM) | 3.9 | 16 (≈ 8.98 µM) | – |
| CC(C)C[C@@H]1NC(=O)[C@H](CCCN)NC(=O)[C@H](C23CC4CC(CC(C4)C2)C3)NC(=O)[C@H](CCCN)NC(=O)[C@@H]2CCCN2C(=O)[C@@H](Cc2ccccc2)NC(=O)[C@H](CCCN)NC(=O)[C@H](CC(C)C)NC(=O)[C@H](CCCN)NC(=O)[C@H](C23CC4CC(CC(C4)C2)C3)NC(=O)[C@H](CCCN)NC(=O)[C@@H]2CCCN2C(=O)[C@@H](Cc2ccccc2)NC(=O)[C@H](CCCN)NC1=O | 8 (≈ 4.49 µM) | 8 (≈ 4.49 µM) | 8 (≈ 4.49 µM) | 8 (≈ 4.49 µM) | 8 (≈ 4.49 µM) | 8 (≈ 4.49 µM) | 16 (≈ 8.98 µM) | 16 (≈ 8.98 µM) | 31.3 | 2 (≈ 1.12 µM) | 8 (≈ 4.49 µM) | 2 | 8 (≈ 4.49 µM) | 3.9 | 8 (≈ 4.49 µM) | – |
| CC(C)C[C@@H]1NC(=O)[C@H](CCCN)NC(=O)[C@H](C23CC4CC(CC(C4)C2)C3)NC(=O)[C@H](CCCN)NC(=O)[C@@H]2CCCN2C(=O)[C@@H](Cc2ccccc2)NC(=O)[C@H](CCCN)NC(=O)[C@H](CC23CC4CC(CC(C4)C2)C3)NC(=O)[C@H](CCCN)NC(=O)[C@H](C(C)C)NC(=O)[C@H](CCCN)NC(=O)[C@@H]2CCCN2C(=O)[C@@H](Cc2ccccc2)NC(=O)[C@H](CCCN)NC1=O | 4 (≈ 2.24 µM) | 16 (≈ 8.98 µM) | 8 (≈ 4.49 µM) | 16 (≈ 8.98 µM) | 16 (≈ 8.98 µM) | 16 (≈ 8.98 µM) | 16 (≈ 8.98 µM) | 16 (≈ 8.98 µM) | 31.3 | 4 (≈ 2.24 µM) | 16 (≈ 8.98 µM) | 2 | 32 (≈ 18 µM) | 3.9 | 16 (≈ 8.98 µM) | – |
| CC(C)[C@@H]1NC(=O)[C@H](CCCN)NC(=O)[C@@H]2CCCN2C(=O)[C@@H](Cc2ccccc2)NC(=O)[C@H](CCCN)NC(=O)[C@H](CC23CC4CC(CC(C4)C2)C3)NC(=O)[C@H](CCCN)NC(=O)[C@H](C(C)C)NC(=O)[C@H](CCCN)NC(=O)[C@@H]2CCCN2C(=O)[C@@H](Cc2ccccc2)NC(=O)[C@H](CCCN)NC(=O)[C@H](CC23CC4CC(CC(C4)C2)C3)NC(=O)[C@H](CCCN)NC1=O | 8 (≈ 4.49 µM) | 8 (≈ 4.49 µM) | 8 (≈ 4.49 µM) | 8 (≈ 4.49 µM) | 8 (≈ 4.49 µM) | 8 (≈ 4.49 µM) | 8 (≈ 4.49 µM) | 32 (≈ 18 µM) | 31.3 | 8 (≈ 4.49 µM) | 8 (≈ 4.49 µM) | 3.9 | 8 (≈ 4.49 µM) | 3.9 | 8 (≈ 4.49 µM) | – |
| CC(C)[C@@H]1NC(=O)[C@H](CCCN)NC(=O)[C@@H]2CCCN2C(=O)[C@@H](Cc2ccccc2)NC(=O)[C@H](CCCN)NC(=O)[C@H](CC23CC4CC(CC(C4)C2)C3)NC(=O)[C@H](CCCN)NC(=O)[C@H](C23CC4CC(CC(C4)C2)C3)NC(=O)[C@H](CCCN)NC(=O)[C@@H]2CCCN2C(=O)[C@@H](Cc2ccccc2)NC(=O)[C@H](CCCN)NC(=O)[C@H](CC23CC4CC(CC(C4)C2)C3)NC(=O)[C@H](CCCN)NC1=O | 4 (≈ 2.13 µM) | 16 (≈ 8.54 µM) | 16 (≈ 8.54 µM) | 16 (≈ 8.54 µM) | 16 (≈ 8.54 µM) | 32 (≈ 17.1 µM) | 16 (≈ 8.54 µM) | 32 (≈ 17.1 µM) | 15.6 | 4 (≈ 2.13 µM) | 8 (≈ 4.27 µM) | 1 | 16 (≈ 8.54 µM) | 1 | 16 (≈ 8.54 µM) | – |
| CC(C)C[C@@H]1NC(=O)[C@H](CCCN)NC(=O)[C@H](C23CC4CC(CC(C4)C2)C3)NC(=O)[C@H](CCCN)NC(=O)[C@@H]2CCCN2C(=O)[C@@H](Cc2ccccc2)NC(=O)[C@H](CCCN)NC(=O)[C@H](CC23CC4CC(CC(C4)C2)C3)NC(=O)[C@H](CCCN)NC(=O)[C@H](C23CC4CC(CC(C4)C2)C3)NC(=O)[C@H](CCCN)NC(=O)[C@@H]2CCCN2C(=O)[C@@H](Cc2ccccc2)NC(=O)[C@H](CCCN)NC1=O | 8 (≈ 4.27 µM) | 16 (≈ 8.54 µM) | 16 (≈ 8.54 µM) | 8 (≈ 4.27 µM) | 8 (≈ 4.27 µM) | 8 (≈ 4.27 µM) | 16 (≈ 8.54 µM) | 32 (≈ 17.1 µM) | 15.6 | 4 (≈ 2.13 µM) | 8 (≈ 4.27 µM) | 1 | 8 (≈ 4.27 µM) | 1 | 16 (≈ 8.54 µM) | – |
| CC(C)C[C@@H]1NC(=O)[C@H](CCCN)NC(=O)[C@H](C(C)C)NC(=O)[C@@H]2CCCN2C(=O)[C@@H](Cc2ccccc2)NC(=O)[C@H](CC(C)C)NC(=O)[C@H](CCCN)NC(=O)[C@H](C(C)C)NC(=O)[C@@H]2CCCN2C(=O)[C@@H](Cc2ccccc2)NC1=O [GRAMICIDIN S] (cyclo(L[dF]PV[Orn]L[dF]PV[Orn])) | 8 (≈ 7.01 µM) | 8 (≈ 7.01 µM) | 32 (≈ 28 µM) | 16 (≈ 14 µM) | 8 (≈ 7.01 µM) | 16 (≈ 14 µM) | 32 (≈ 28 µM) | 64 (≈ 56.1 µM) | 62.5 | 8 (≈ 7.01 µM) | 8 (≈ 7.01 µM) | 2 | 16 (≈ 14 µM) | – | 8 (≈ 7.01 µM) | 2 |
